Rows were chosen to be rich in hits. Some 3.7% of all compounds tested hit in one or more screens of this group.
DENV2 CPE rescue = protects cells from dengue virus 2 cytopathic effect; DENV2-infected cells, cytopathic effect rescue, plate reader; CPE inhibition, % at 9.99 µM; 350,000 compounds, 1.7% hits; AID 651640; in the data active = CPE inhibition above about 20%, passing the limit was not always enough; inconclusive = no clear call, values can overlap the other calls; tested in BHK-21 cells;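 also: 0% = median of neutral control wells and 100% = median of positive control wells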
FGF22 binding-1 = shifts melting point of recombinant human FGF22 | recombinant FGF22 thermal shift, SYPRO orange fluorescence; percent of sucrose octasulfate shift, DMSO zero | 340,000 compounds, 1.5% hits | activity (Tm shift, normalised), % at 9.99 µM;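 active = mean Tm shift, scaled 0 neutral to 100 positive control, at about 1.3% or above, every replicate too, limit read from the data; inconclusive = no clear call, values can overlap the other calls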
Target sequence (Q9HCT0 whole entry, looked up): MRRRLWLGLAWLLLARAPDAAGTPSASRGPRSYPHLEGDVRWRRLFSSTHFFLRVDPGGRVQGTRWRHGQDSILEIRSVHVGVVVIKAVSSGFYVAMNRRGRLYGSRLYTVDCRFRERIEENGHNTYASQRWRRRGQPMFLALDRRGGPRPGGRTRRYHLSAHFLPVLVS
ERAP1 inh = inhibitors of human ERAP1 aminopeptidase. Q9NZ08. recombinant ERAP1, Leu-AMC fluorescence, 60 min. inhibition, % at 10.7 µM. 340,000 compounds, 0.15% hits. AID 652197;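 active = mean replicate inhibition of at least 30%, or all replicates individually reaching that 30% level; inactive = mean below 30% and not every replicate reaching it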;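 also: 0% = neutral control wells and 100% = L-leucinethiol positive control wells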
E-selectin induc = induces E-selectin expression in human endothelial cells; HUVEC E-selectin immunofluorescence imaging; normalized: neutral wells 0, TNF-alpha wells 100; activation, % at 7.58 µM; 260,000 compounds, 0.37% hits; AID 686992;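 active = mean E-selectin-positive cell signal at least 10% of the positive control, reached in at least 60% of replicates, without over 20% cell loss; inconclusive = no rule given, readout overlaps actives, possibly toxicity-flagged; inactive = the rest, including those meeting only one limit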
Target sequence (P16581 whole entry, looked up): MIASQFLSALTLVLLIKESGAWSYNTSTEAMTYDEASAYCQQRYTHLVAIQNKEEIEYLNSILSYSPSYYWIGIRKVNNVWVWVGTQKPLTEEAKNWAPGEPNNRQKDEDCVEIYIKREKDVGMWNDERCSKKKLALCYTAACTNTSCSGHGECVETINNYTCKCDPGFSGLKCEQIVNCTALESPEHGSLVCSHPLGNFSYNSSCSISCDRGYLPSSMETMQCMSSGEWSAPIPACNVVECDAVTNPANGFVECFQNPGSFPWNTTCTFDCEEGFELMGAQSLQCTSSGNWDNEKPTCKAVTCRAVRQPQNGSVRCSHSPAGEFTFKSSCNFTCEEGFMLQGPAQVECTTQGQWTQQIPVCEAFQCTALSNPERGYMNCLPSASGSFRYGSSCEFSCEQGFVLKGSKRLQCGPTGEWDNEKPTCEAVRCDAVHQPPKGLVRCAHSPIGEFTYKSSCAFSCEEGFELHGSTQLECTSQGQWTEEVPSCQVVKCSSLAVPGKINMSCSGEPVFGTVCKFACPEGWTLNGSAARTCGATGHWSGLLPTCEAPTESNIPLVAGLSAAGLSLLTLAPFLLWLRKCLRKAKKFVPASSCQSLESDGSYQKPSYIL
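Material: HUVEC primary endothelial cells; Amount: 3,000 cells per well; Dosing: single concentration; Medium: EGM-2 growth medium on 0.1% gelatin-coated wells; Read-out basis: percent E-selectin-positive cells; Signal: immunofluorescence imaging; Control set: TNF-alpha, DMSO.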
F508del corr = CFTR F508del correction in bronchial cells; AID 720511; 350,000 compounds, 0.36% hits; activity (quench increase), % at 7.58 µM; CFBE cells, YFP halide quenching; stimulated with forskolin plus potentiator P3; % fluorescence drop versus neutral controls;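 active = mean added fluorescence quench of at least 8% versus neutral control, with both replicates also reaching 8%; inconclusive = only one of the mean or replicate conditions met; inactive = mean below 8% and not both replicates reaching 8%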;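 also: cells transiently co-express mutant CFTR-F508del with the halide-sensitive YFP; corrector assay measuring rescue of mutant channel to the surface after 24 h compound exposure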
FGF22 binding-2 = FGF22 (human) binding in thermal shift | shares compounds with FGF22 binding-1 | recombinant FGF22 thermal shift, SYPRO orange fluorescence | thermal shift activity, °C (ΔTm) at 38 µM | 1,000 compounds, 2% hits;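 active = fitted rise in melting shift crosses a set limit at or below the top valid dose tested; inconclusive = flat fit at mid-level activity, or a poor quality fit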
SYPRO no-protein = shows thermal shift signal without protein, FGF22 counter-screen; 1,000 compounds, 2% hits; compound-only SYPRO orange thermal shift counter-screen, no protein; AC50, µM (series often up to 38 µM); AID 743019; shares compounds with FGF22 binding-1;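 active = rising signal whose fitted curve reaches the 0.54 level within the top valid dose, showing a melting point, actives reach about 13 µM in these data; inactive = the rest, including activity in the opposite direction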; also: value is where the raw curve crosses a fixed level and not half-maximal
An asterisk follows results filed as active; i = inactive; ? = inconclusive; nt = no result shown; ! = not active in a repeat; [ ] = another dose, or the depositor's remark.

SMILES	DENV2 CPE rescue	FGF22 binding-1	ERAP1 inh	E-selectin induc	F508del corr	FGF22 binding-2	SYPRO no-protein
CNC[C@H]1Oc2ccc(NS(C)(=O)=O)cc2CC(=O)N([C@@H](C)CO)C[C@H]1C	-0.9	nt	0.6	-1.7	0.8	nt	nt
CCCN(C)C[C@H]1Oc2cc(-c3ccncc3)ccc2S(=O)(=O)N([C@H](C)CO)C[C@H]1C	1.1	2.1*	-0.7	0.0	0.5	-0.062	i
O=C1CSC(c2ccccc2)N1CC(O)c1ccc([N+](=O)[O-])cc1 (stereo unspecified)	0.5	0.0	0.2	nt	0.9	nt	nt
O=C(NCC[C@H]1CC[C@@H](NC(=O)C2CCOCC2)[C@H](CO)O1)Nc1ccc(Cl)cc1	14.2	1.7*	1.5	-0.1	1.0	-0.092[42 µM]	i
CNC(=O)C[C@H]1CC[C@@H]2[C@@H](COc3ccc(NC(=O)Nc4cc(C)cc(C)c4)cc3C(=O)N2C)O1	-4.4	-0.2	1.2	0.2	2.0	nt	nt
COC(=O)C[C@@H]1CC[C@H]2[C@@H](COc3ccc(NC(=O)NC(C)C)cc3C(=O)N2C)O1	-0.4	1.3*	0.2	-0.1	-2.2	0.025	i
O=C(NCC[C@@H]1CC[C@@H](NC(=O)Nc2cc(F)ccc2F)[C@@H](CO)O1)Nc1ccc(F)cc1	-7.7	1.3*	0.0	-0.3	-1.0	0.146	i
C=CCON/C(CCC)=C1\C(=O)CC(C)(C)CC1=NC	-0.1	-0.2	nt	0.0	-1.0	nt	nt
O=C(C1CCOCC1)N1C[C@@H]2[C@H](c3ccccc31)[C@@H](CO)N2Cc1ccccc1	nt	1.5*	nt	0.4	0.4	-0.021[42 µM]	i
Cc1ccc(C(OCC(O)CN2CCCCC2)c2ccccc2)cc1 (stereo unspecified)	?	0.0	-8.1	0.0	1.8	nt	nt
O=C(N[C@@H]1CC[C@@H](CCNC(=O)C2CCCCC2)O[C@@H]1CO)c1ccncc1	-9.3	-0.3	-1.4	-0.3	-2.7	nt	nt
O=C(Cc1ccncc1)NCC[C@H]1CC[C@H](NC(=O)C2CC2)[C@@H](CO)O1	5.1	-0.4	-0.1	-0.4	-0.4	nt	nt
CN(CC(=O)Nc1ccccc1Cl)C(=O)COC(=O)c1nc(Cl)ccc1Cl	7.4	1.6*	-3.3	-1.0	0.8	0.041	i
Cc1noc(C)c1NC(=O)Nc1cccc2c1O[C@@H](CN(C)C(=O)Nc1ccc3c(c1)OCO3)[C@H](C)CN([C@@H](C)CO)C2=O	?	-0.2	-0.6	-0.1	-0.1	nt	nt
CN(C)S(=O)(=O)Oc1ccsc1C(=O)Nc1ccc(C(F)(F)F)cc1	-2.8	-0.1	-1.9	nt	3.0	nt	nt
O=C(NCC[C@H]1CC[C@@H](NC(=O)C2CCOCC2)[C@@H](CO)O1)Nc1ccc(Cl)cc1	-0.8	1.6*!	2.5	0.3	1.4	0.331[42 µM]	i
Cc1ccc(S(=O)(=O)Nc2ccc3c(c2)CC(=O)N([C@H](C)CO)C[C@@H](C)[C@H](CN(C)C(=O)Nc2ccccc2)O3)cc1	8.4	2.2*	1.8	0.1	-6.0	0.134	i
C[C@H](CO)N1C[C@H](C)[C@H](CN(C)S(=O)(=O)c2ccc(Cl)cc2)OCCCC[C@H](C)Oc2ccc(NC(=O)Nc3ccc(C(F)(F)F)cc3)cc2C1=O	4.6	-0.2	nt	0.2	-0.2	nt	nt
Cc1c(C(=O)N2CCN(C)CC2)oc2ccc(Br)cc12	0.7	-0.1	nt	0.1	-0.8	nt	nt
CO[C@@H]1CN(C)C(=O)c2ccc(NS(=O)(=O)c3ccccc3)cc2OC[C@H](C)NC[C@H]1C	-0.1	-0.2	2.4	0.2	1.3	nt	nt
COc1ccc(Cc2nnc(-c3ccccc3)o2)cc1	-0.6	16.6*	nt	0.3	0.3	0.196	i
Cc1ccc(S(=O)(=O)N[C@H]2CC[C@H](CCNC(=O)C3CCOCC3)O[C@H]2CO)cc1	8.1	2.0*	3.3	0.0	3.1	0.441[42 µM]	i
COc1ccc(NC(=O)/C=C/C(=O)O)c([N+](=O)[O-])c1	-4.0	2.2*	2.0	9.2	0.2	-0.135	i
C[C@H](CO)N1C[C@H](C)[C@H](CN(C)C(=O)Nc2ccc3c(c2)OCO3)Oc2cc(C3=CCCC3)ccc2S1(=O)=O	12.2	1.8*	-4.4	0.6	1.3	-0.489	i
O=C(O)c1ccccc1Nc1ccc([N+](=O)[O-])cc1	8.5	1.7*	-0.4	nt	nt	0.341	i
SMILES	DENV2 CPE rescue	FGF22 binding-1	ERAP1 inh	E-selectin induc	F508del corr	FGF22 binding-2	SYPRO no-protein
CC(C)NC(=O)N(C)C[C@H]1Oc2cc(C#Cc3ccc(F)cc3)ccc2S(=O)(=O)N([C@H](C)CO)C[C@@H]1C	15.3	-0.1	-0.2	0.2	1.6	nt	nt
COC(=O)c1ccc(NC(=O)CSc2nnc(C)n2CC2CCCO2)cc1 (stereo unspecified)	-2.5	-0.1	-2.7	0.8	-1.5	nt	nt
Nc1nnc(CC(=O)N/N=C/c2cc([N+](=O)[O-])cc(Br)c2O)s1	-2.8	1.8*	1.3	nt	-2.8	nt	i
CCO[C@H]1OC(C(=O)NCc2nc3ccccc3[nH]2)=C[C@@H](C)[C@@H]1CCCO	2.3	-0.1	1.5	-0.1	0.8	nt	nt
COc1ccc(NC(=O)CN(c2ccc(C(C)C)cc2)S(=O)(=O)c2c(C)noc2C)cc1OC	7.4	12.6*	nt	nt	-0.2	-0.036	i
N#Cc1ccc(-c2ccc([C@H]3[C@H]4CN(S(=O)(=O)c5ccccc5)CCCCN4[C@H]3CO)cc2)cc1	0.2	0.2	4.4	-0.7	-0.7	nt	nt
COc1ccc(-c2ccc([C@H]3[C@@H](CO)N4CCCCN(C(=O)c5ccc6c(c5)OCO6)C[C@H]34)cc2)cc1	-21.1	1.3*	-1.2	0.1	-4.6	0.02	i
COc1cccc(NC(=O)N(C)C[C@H]2Oc3cc(-c4ccccc4F)ccc3S(=O)(=O)N([C@H](C)CO)C[C@H]2C)c1	nt	2.3*	6.4	nt	-1.4	0.137	11.5µM*
CC(=O)Nc1cc(-c2ccccc2Cl)cn2c(-c3ccc(S(C)(=O)=O)cc3)cnc12	?	1.7*	-3.3	-0.2	-2.8	-0.006	i
COc1cccc(NC(=O)N2CC(=O)N3[C@@H](CO)[C@H](c4ccc(C5=CCCC5)cc4)[C@@H]3C2)c1	-14.2	nt	-1.2	0.2	1.9	nt	nt
C[C@H](CO)N1C[C@H](C)[C@H](CN(C)Cc2ccc(C(=O)O)cc2)Oc2c(NS(=O)(=O)c3ccc(Cl)cc3)cccc2C1=O	13.6	0.5	1.4	-0.5	-1.0	nt	nt
COC(=O)c1ccccc1-c1ccc(C=O)o1	-4.3	nt	-4.1	nt	-3.1	nt	nt
C[C@@H]1CN([C@H](C)CO)C(=O)c2cc(-c3cncnc3)cnc2O[C@H]1CN(C)C(=O)CN1CCOCC1	-1.0	-0.2	-0.1	0.0	-1.2	nt	nt
CC(=O)N1[C@H](C(=O)Nc2ccccc2)[C@@H](CO)[C@@H]2Cn3c(ccc(C4=CCCCC4)c3=O)[C@@H]21	2.3	-0.2	-1.2	0.0	-0.9	nt	nt
C/C=C/c1ccc2c(c1)O[C@@H](CN(C)C(=O)Nc1ccc(F)cc1)[C@@H](C)CN([C@H](C)CO)S2(=O)=O	-0.7	nt	-3.8	-0.1	0.1	-0.092	i

From PubChem
